Published values pooled from the literature.
Each line is one published result; the experiments were not run side by side.
RAF1 Y340D/Y341D: RAF proto-oncogene serine/threonine-protein kinase (RAF1, Homo sapiens, UniProt P04049, Y340D/Y341D)
RAF1: RAF proto-oncogene serine/threonine-protein kinase (RAF1, Homo sapiens, UniProt P04049)

SMILES | target | observed | action | method | concentration | quantity | result
CC(C)(C)c1nc(-c2cccc(NS(=O)(=O)c3c(F)cccc3F)c2F)c(-c2ccnc(N)n2)s1 | RAF1 Y340D/Y341D | enzyme activity | inhibitor | radiometric | 1 µM | remaining activity | 1%
CN(C)C(=O)Cn1cc(-c2nc(C3(c4ccc(-c5cnc(N)nc5)cc4)CC3)no2)cn1 | RAF1 | cell-free assay | – | competition with immobilised ligand | 1 µM | remaining binding | 100%
CNCc1ccc(-c2cc(-c3nc(-c4ccc(S(=O)(=O)C(C)C)cc4)cnc3N)on2)cc1 | RAF1 | enzyme activity | inhibitor | – | 2 µM | inhibition | 10%
CC(C)(O)[C@H]1CC[C@H](Nc2ccc3ncc(-c4cccc(C(F)(F)F)c4)n3n2)CC1 | RAF1 | enzyme activity | inhibitor | – | 1 µM | remaining activity | 91.6%
Cc1ccc(NC(=O)c2ccc(C)c(C(F)(F)F)c2)cc1C#Cc1nn(C2CCC(O)CC2)c2ncnc(N)c12 (stereo not shown) | RAF1 | cell-free assay | – | – | 10 µM | remaining signal | 24%
CC(C)c1ccc(NC(=O)c2cccs2)c(-c2nc3ccccc3[nH]c2=O)c1 | RAF1 | enzyme activity | inhibitor | – | 1 µM | activity vs control | 96%
CCN(CC)CCNC(=O)c1c(C)[nH]c(/C=C2\C(=O)Nc3ccc(F)cc32)c1C | RAF1 | enzyme activity | inhibitor | – | 0.1 µM | remaining activity | 95%
CS(=O)(=O)Nc1cccc(-c2csc(NC(=O)CSc3nc4nccnc4c(=O)n3CCc3ccccc3)n2)c1 | RAF1 Y340D/Y341D | enzyme activity | inhibitor | – | 10 µM | inhibition | -1%
CN([C@@H]1CCc2c(CC(=O)O)c3ccccc3n2C1)S(=O)(=O)c1ccc(F)cc1 | RAF1 | cell-free assay | – | competition with immobilised ligand | 1 µM | remaining binding | 100%
CN(C)C1CCN(CC#Cc2nn(C3CCCC3)c3nc(NCc4ccccc4)ncc23)C1 (stereo not shown) | RAF1 Y340D/Y341D | enzyme activity | inhibitor | FRET | 0.1 µM | inhibition | -5%
Nc1cnc(N2CCc3cc(S(=O)(=O)Nc4c(F)cc(Cl)cc4F)cc(N4CCCC4=O)c32)nc1 | RAF1 | cell-free assay | – | competition with immobilised ligand | 1 µM | remaining binding | 79%
N#CCCc1ccc2c(c1)-c1[nH]c3ccc([N+](=O)[O-])cc3c1CC(=O)N2 | RAF1 | cell-free assay | – | – | 0.5 µM | remaining signal | 104%
COc1cc2ncnc(Nc3ccc(Oc4ccccc4)cc3C)c2cc1OC | RAF1 Y340D/Y341D | enzyme activity | inhibitor | – | 1 µM | inhibition | 27%
CCCCN(CCCC)C(=O)CN1C[C@@H](c2cc(OC)c3c(c2)OCO3)[C@H](C(=O)O)[C@H]1CC(C)(C)CCC | RAF1 | cell-free assay | – | competition with immobilised ligand | 1 µM | remaining binding | 93.3%
Cc1[nH]c(/C=C2\C(=O)Nc3ccc(F)cc32)c(C)c1C(=O)N[C@H]1CCN(C(=O)N(C)C)C1 | RAF1 | enzyme activity | inhibitor | – | 1 µM | remaining activity | 100%
CS(=O)(=O)c1cc(C2(NC(=O)c3cncc4c3cnn4-c3ccc(F)cc3)CC2)ccn1 | RAF1 | cell-free assay | – | competition with immobilised ligand | 1 µM | remaining binding | 100%
Cc1cc(NC(=O)c2cccc3cc(-c4cccc5[nH]nc(N)c45)ccc23)ccc1F | RAF1 | enzyme activity | inhibitor | – | 0.1 µM | activity vs control | 97%
CN(C(=O)c1ccccc1)c1cc(N(C)c2ccc3c(c2)CCc2ccc(C(=O)NCCN4CCOCC4)cc2C3=O)ccc1F | RAF1 | cell-free assay | – | competition with immobilised ligand | 1 µM | remaining binding | 87%
O=C(Nc1cnn(-c2csc(C(=O)NC3COC3)c2)c1)Nc1ccccc1Cl | RAF1 | enzyme activity | inhibitor | – | 5 µM | remaining activity | 87%
O=C1Nc2ccc(Cl)cc2C1=Cc1cc(Cl)c(O)c(Cl)c1 | RAF1 | cell-free assay | – | – | 0.5 µM | remaining signal | 6.93%
Nc1c(C(=O)NCc2ccc(C(=O)NCCCC3CCCCC3)cc2)cnn1-c1ccccc1 | RAF1 | cell-free assay | – | competition with immobilised ligand | 0.1 µM | remaining binding | 100%
CSc1nc(C)c(-c2ccnc(Nc3ccc(N4CCOCC4)cc3)c2)[nH]1 | RAF1 | enzyme activity | inhibitor | – | 10 µM | inhibition | 64.1%
